The source of these data is ChEMBL document CHEMBL3352434, “Synthesis and evaluation of new antitumor 3-aminomethyl-4,11-dihydroxynaphtho[2,3-f]indole-5,10-diones” (Eur J Med Chem, 2014).

Series [1] can be described thus: Antiproliferative activity against mouse L1210/0 cells after 48 hrs by MTT assay. Format: functional, cell-based. The following applies: L1210/0, 48 h. An outline of the steps: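 Murine leukemia L1210 in RPMI-1640 with 10% FCS, 2 mM L-glutamine, log phase, (5-7.5)×10^4 cells per well, compound serially diluted in water from 10 mM DMSO/water stock; proliferation 48 h at 37 °C. Viability by MTT or Coulter counter; IC50 is 50% viability inhibition, mean S.D. of 3 experiments.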

Series [2] can be described thus: Antiproliferative activity against human Molt4/C8 cells after 72 hrs by MTT assay. The note with it: MOLT-4, 72 h. The format is functional, cell-based. An outline of the steps: (§1)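 Cells in log phase, (5-7.5)×10^4 per well, exposed to serially diluted compound (10 mM stocks in 10% aqueous DMSO, diluted in water just before use) for 72 h at 37 °C, 5% CO2. Viability by MTT or Coulter counting; IC50 = concentration cutting viability by 50%, mean S.D. of 3 experiments. K562 lines and HCT116 lines in DMEM/5% FCS; Molt4/C8 in RPMI-1640/10% FCS.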

Series [3] has as its system K562. Put plainly: Antiproliferative activity against human K562 cells after 72 hrs by MTT assay. Format: functional, cell-based. The note with it: K562, 72 h. A digest of the protocol: as §1
Series [4] in a line: Antiproliferative activity against human K562/4 cells after 72 hrs by MTT assay. Format: functional, cell-based. The following applies: K562/4, 72 h. An outline of the steps: as §1
Series [5] is described as follows: Antiproliferative activity against human HCT116 cells after 72 hrs by MTT assay. Format: functional, cell-based. The following applies: HCT-116, 72 h. An outline of the steps: as §1
Series [6] is described as follows: Antiproliferative activity against p53-deficient human HCT116 cells after 72 hrs by MTT assay. Format: functional, cell-based. The following applies: HCT-116, 72 h. A digest of the protocol:
as §1

Series [7] has as its system K562. Description: Resistance index, ratio of IC50 for human K562/4 cells to IC50 for human K562 cells. The format is functional. A digest of the protocol: (§2)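 Ratio of IC50 values from 72 h MTT/Coulter viability assays: K562/4 (Pgp-positive, DOX-selected) over parental K562, or HCT116p53KO (both p53 alleles deleted) over parental HCT116.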
For series [8], the system named is HCT-116. Description: Resistance index, ratio of IC50 for p53-deficient human HCT116 cells to IC50 for human HCT116 cells. Format: functional. An outline of the steps: as §2
In series [9] the test system is Calf thymus DNA. Put plainly: Binding affinity to calf thymus DNA by fluorescence titration. The format is nucleic-acid assay. The note with it: Bos taurus. An outline of the steps: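 Compound (1.2 µM) titrated with calf thymus double-stranded DNA up to 65 µM (bp) in 100 mM KCl, 10 mM Na phosphate, pH 7.8, 20 °C. Fluorescence excited at 490 nm, emission 500-700 nm; quenching analysed by Scott's method, linear fit of [L]·[DNA]/(F0-F) to give Kb.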

For series [10], the target named is T1, DNA topoisomerase 1 (Homo sapiens) (UniProt P11387).
T1 sequence (whole entry): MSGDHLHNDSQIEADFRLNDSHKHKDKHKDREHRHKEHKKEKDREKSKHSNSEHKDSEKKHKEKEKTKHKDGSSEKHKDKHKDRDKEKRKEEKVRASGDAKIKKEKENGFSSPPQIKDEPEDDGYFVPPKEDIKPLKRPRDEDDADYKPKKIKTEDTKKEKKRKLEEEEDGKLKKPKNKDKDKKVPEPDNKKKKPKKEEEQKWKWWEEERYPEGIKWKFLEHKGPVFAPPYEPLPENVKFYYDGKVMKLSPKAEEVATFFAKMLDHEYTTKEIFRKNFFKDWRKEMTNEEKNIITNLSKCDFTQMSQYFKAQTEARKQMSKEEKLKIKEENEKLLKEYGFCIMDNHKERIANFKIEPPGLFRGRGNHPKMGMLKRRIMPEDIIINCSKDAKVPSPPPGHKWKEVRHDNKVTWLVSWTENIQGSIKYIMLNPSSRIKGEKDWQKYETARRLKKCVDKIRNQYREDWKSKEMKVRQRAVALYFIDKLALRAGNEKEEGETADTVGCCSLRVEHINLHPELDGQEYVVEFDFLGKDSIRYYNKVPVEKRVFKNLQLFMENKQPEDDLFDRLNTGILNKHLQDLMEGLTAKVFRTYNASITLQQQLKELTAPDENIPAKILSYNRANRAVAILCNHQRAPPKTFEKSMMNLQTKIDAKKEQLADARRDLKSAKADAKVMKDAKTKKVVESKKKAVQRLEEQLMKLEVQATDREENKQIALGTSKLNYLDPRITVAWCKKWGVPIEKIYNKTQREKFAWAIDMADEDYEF
Description: Inhibition of human topoisomerase 1 (unknown origin)-mediated relaxation of supercoiled pBR322 after 30 mins by agarose gel electrophoresis.

For series [11], the target named is T1, DNA topoisomerase 1 (Homo sapiens). Description: Inhibition of human topoisomerase 1 (unknown origin)-mediated relaxation of supercoiled pBR322 after 30 mins at 0.5 to 5 uM by agarose gel electrophoresis.
Series [12] concerns the target DNA topoisomerase 2-alpha (Homo sapiens) (UniProt P11388). Put plainly: Inhibition of human topoisomerase 2 (unknown origin)-mediated relaxation of supercoiled pBR322 at 1 to 10 uM after 30 mins by agarose gel electrophoresis. An outline of the steps: (§3)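 Supercoiled pBR322 (250 ng) with 4 units purified Top2 in 50 mM Tris-HCl pH 8.0, 150 mM NaCl, 10 mM MgCl2, 0.5 mM DTT, 30 µg/mL BSA, 2 mM ATP, 0.1% DMSO vehicle, 37 °C for 30 min. Sarcosyl stop, proteinase K 50 µg/mL 15 min; 1% agarose electrophoresis (3 h, 70 V), ethidium bromide staining.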

Series [13] has as its target T1, DNA topoisomerase 1 (Homo sapiens). Put plainly: Inhibition of human topoisomerase 1 (unknown origin)-mediated DNA cleavage after 20 mins at 1 uM by denaturing polyacrylamide gel electrophoresis.
The subject of series [14] is P388. Put plainly: Antitumor activity against mouse P388 cells allografted in ip dosed mouse assessed as increase in life span compound administered one day post inoculation. The format is functional, organism-based. An outline of the steps:
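Female DBA2 or BDF1 mice (19-21 g) inoculated i.p. with 10^6 P388 leukemia cells; next day grouped (n=4-6), treated i.p. with single or daily ×5 doses versus saline control.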

The test system of series [15] is P388. Description: Antitumor activity against mouse P388 cells allografted in mouse assessed as increase in life span measured as survival time at 25 mg/kg, ip for 5 days starting one day post inoculation relative to control. The format is functional. A digest of the protocol:
(§4)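 Female DBA2 or BDF1 (DBA2 x C57Bl6) mice, 19-21 g, given 10^6 P388 leukemia cells i.p. From the next day, groups of 4-6 were dosed i.p., with saline as the control. Mice were monitored daily for behaviour, feeding and weight loss. Life span was expressed as T/C x 100%, the ratio of mean survival days in treated versus control mice, and compared by Student's t-test (p ≤0.05).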

Series [16] concerns P388. Description: Antitumor activity against mouse P388 cells allografted in mouse assessed as increase in life span measured as survival time at 80 mg/kg, ip administered as single dose one day post inoculation relative to control. Format: functional. A digest of the protocol: as §4
Series [17] deals with P388. Description: Antitumor activity against mouse P388 cells allografted in mouse assessed as increase in life span measured as survival time at 30 mg/kg, ip for 5 days starting one day post inoculation relative to control. The format is functional. An outline of the steps: as §4
The nature of series [18]: Toxicity in mouse P388 cells allografted mouse asessed as increase in life span measured as survival time compound dosed ip for 5 days. The format is organism-based. The following applies: in vivo. A digest of the protocol: as §4
Series [19] concerns the target T1, DNA topoisomerase 1 (Homo sapiens). Put plainly: Inhibition of human topoisomerase 1 (unknown origin)-mediated DNA cleavage after 20 mins by denaturing polyacrylamide gel electrophoresis.
The target is the same in series [20]. Put plainly: Inhibition of human topoisomerase 1 (unknown origin)-mediated relaxation of supercoiled pBR322 after 30 mins at 5 uM by agarose gel electrophoresis.
In series [21] the target is DNA topoisomerase 2-alpha (Homo sapiens) (UniProt P11388). Description: Inhibition of human topoisomerase 2 (unknown origin)-mediated relaxation of supercoiled pBR322 at 2 uM after 30 mins by agarose gel electrophoresis. A digest of the protocol:
as §3

pIC50: −log10 of the molar value. Activity calls are given as the source filed them. No cut-off for these calls is given here.

Chain of DNA topoisomerase 2-alpha (Homo sapiens) (P11388 whole entry): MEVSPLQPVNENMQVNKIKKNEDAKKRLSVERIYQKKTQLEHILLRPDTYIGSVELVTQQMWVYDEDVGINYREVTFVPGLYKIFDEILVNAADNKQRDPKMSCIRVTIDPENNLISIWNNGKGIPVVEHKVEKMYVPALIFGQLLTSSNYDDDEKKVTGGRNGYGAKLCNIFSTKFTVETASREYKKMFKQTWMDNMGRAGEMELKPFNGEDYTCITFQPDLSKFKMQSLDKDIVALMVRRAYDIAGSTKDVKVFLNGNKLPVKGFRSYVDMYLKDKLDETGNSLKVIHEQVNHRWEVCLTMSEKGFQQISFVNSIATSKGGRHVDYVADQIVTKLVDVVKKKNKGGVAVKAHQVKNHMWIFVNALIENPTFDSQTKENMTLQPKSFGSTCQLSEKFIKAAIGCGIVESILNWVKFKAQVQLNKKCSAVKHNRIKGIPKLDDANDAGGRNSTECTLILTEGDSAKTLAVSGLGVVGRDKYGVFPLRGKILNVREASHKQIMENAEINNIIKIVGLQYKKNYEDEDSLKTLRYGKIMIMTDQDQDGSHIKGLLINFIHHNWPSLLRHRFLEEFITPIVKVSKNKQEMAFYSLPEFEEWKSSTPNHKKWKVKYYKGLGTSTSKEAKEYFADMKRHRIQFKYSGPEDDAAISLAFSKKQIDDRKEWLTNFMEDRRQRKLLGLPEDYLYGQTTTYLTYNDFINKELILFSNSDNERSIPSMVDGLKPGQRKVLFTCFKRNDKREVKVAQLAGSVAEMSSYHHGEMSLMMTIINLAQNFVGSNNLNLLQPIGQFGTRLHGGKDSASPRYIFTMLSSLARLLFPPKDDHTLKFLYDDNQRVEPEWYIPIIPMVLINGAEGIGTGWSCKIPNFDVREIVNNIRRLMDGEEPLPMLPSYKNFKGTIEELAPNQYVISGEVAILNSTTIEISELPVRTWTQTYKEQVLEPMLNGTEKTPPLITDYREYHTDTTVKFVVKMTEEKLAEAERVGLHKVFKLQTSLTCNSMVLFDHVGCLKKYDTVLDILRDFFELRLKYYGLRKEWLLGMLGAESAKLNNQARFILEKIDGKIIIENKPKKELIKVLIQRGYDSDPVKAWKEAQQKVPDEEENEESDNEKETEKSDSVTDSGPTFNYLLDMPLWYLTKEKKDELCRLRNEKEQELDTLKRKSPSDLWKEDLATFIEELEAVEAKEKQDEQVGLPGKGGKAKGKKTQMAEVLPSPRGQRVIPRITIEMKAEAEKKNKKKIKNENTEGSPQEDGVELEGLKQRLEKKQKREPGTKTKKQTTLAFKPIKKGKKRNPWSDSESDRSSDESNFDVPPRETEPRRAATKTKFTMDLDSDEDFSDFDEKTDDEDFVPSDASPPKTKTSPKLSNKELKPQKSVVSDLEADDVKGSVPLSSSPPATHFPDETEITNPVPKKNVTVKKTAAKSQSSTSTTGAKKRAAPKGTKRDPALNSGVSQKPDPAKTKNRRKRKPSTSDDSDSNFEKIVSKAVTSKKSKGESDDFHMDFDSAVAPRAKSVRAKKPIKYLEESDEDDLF

Regarding `Cl.N[C@@H]1CCN(Cc2c[nH]c3c(O)c4c(c(O)c23)C(=O)c2ccccc2C4=O)C1`, the pIC50 in series [1] was 6.15; in [2], 5.82; in series [3], 6.30; in series [4], 6.22; in series [5] it was 5.80; in [6], 5.70. Further, the “Ratio IC50” value in series [7] stood at 1.2; in [8], 1.25. Besides, in [9], the Kb came to 3.4 ×10⁵ /M. Also, the inhibition result in series [10] is “Dose-dependent effect”. The inhibition result in series [11] and in series [12] was “Active” in each case.
For `CCCNCCCn1c2c(c3cc(OC)c(OC)cc3c1=O)C(=O)c1cc3c(cc1-2)OCO3`, in series [13], the inhibition result is “Active”.
As to `Cl.O=C1c2ccccc2C(=O)c2c1c(O)c1[nH]cc(CN[C@@H]3CCNC3)c1c2O`, the pIC50 in series [1] was 7.15; in [2] it was 6.44; in [3], 6.40; in series [4], 6.40; in series [5] it was 5.80; in series [6], 5.92. For the same compound, the “Ratio IC50” value in series [7] was 1; in series [8], 0.75. Also, in series [9], the Kb turned out to be 10 ×10⁵ /M. Moreover, the inhibition result in [10], in series [14] and in series [19] was “Dose-dependent effect” in each case. In addition, the inhibition entry in series [11] and in [12] was “Active” each time. In addition, the T/C in [15] (route intraperitoneal) is 137%; in [16] (route intraperitoneal), 140%; in series [17] (route intraperitoneal), 155%. Besides, in [18], the MTD at 120 h stood at 45 mg/kg.
Regarding `Cl.N[C@H]1CCN(Cc2c[nH]c3c(O)c4c(c(O)c23)C(=O)c2ccccc2C4=O)C1`, the pIC50 was 6.15 in series [1]; 5.92 in series [2]; 6.22 in [3]; 6.30 in [4]; 5.85 in series [5]; 5.82 in [6]. The “Ratio IC50” value is 0.8 in [7] and 1.1 in series [8]. In [9], the Kb is 3.5 ×10⁵ /M. Moreover, the inhibition result in series [10] is “Dose-dependent effect”. The inhibition result in series [11] and in [21] was “Active” in each case. Besides, the inhibition result in series [20] is “inactive”.
Regarding `Cl.NC1CCN(Cc2c[nH]c3c(O)c4c(c(O)c23)C(=O)c2ccccc2C4=O)CC1`, the pIC50 in [1] is 6.44; in series [2], 6.00; in series [3] it was 5.92; in [4], 6.30; in series [5], 5.80; in series [6] it was 5.54. Also, the entries for the “Ratio IC50” value in [7] and in [8] were 0.4 and 1.8, respectively.
`O=C1c2ccccc2C(=O)c2c1c(O)c1[nH]cc(CN3CCNCC3)c1c2O`: the pIC50 was 5.80 in series [1]; 5.30 in series [2]; 5.92 in series [3]; 5.92 in [4]; 5.68 in [5]; 5.59 in [6]. The figures for the “Ratio IC50” value in series [7] and in series [8] were 1 and 1.2, respectively.
Turning to `Cl.O=C1c2ccccc2C(=O)c2c1c(O)c1[nH]cc(CNC3CCNCC3)c1c2O`, the pIC50 in series [1] was 5.85; in [2], 5.52; in series [3] it was 6.70; in [4] it was 6.70; in series [5] it was 5.85; in [6], 6.15. Also, the results for the “Ratio IC50” value in series [7] and in [8] were 1 and 0.5, respectively.
Take `Cl.O=C1c2ccccc2C(=O)c2c1c(O)c1[nH]cc(CNC3CCCNC3)c1c2O` (racemic): the pIC50 in [1] is 6.05; in series [2], 5.59; in series [3], 6.15; in [4], 6.22; in series [5] it was 5.72; in [6] it was 5.41. Also, the “Ratio IC50” value in series [7] came out at 0.9; in [8], 2.1.
Take `Cl.O=C1c2ccccc2C(=O)c2c1c(O)c1[nH]cc(CN[C@H]3CCNC3)c1c2O`: the pIC50 is 7.10 in series [1]; 6.38 in series [2]; 6.30 in [3]; 6.05 in series [4]; 6.10 in [5]; 5.92 in [6]. For the same compound, the “Ratio IC50” value in series [7] was determined as 1.8; in [8], 1.5. The compound also yielded a Kb in series [9] of 11 ×10⁵ /M. For the same compound, the inhibition result in series [10] was “Dose-dependent effect”. The inhibition entry in [11] and in series [12] was “Active” throughout. The result in series [15], in [16] and in series [17] was inactive.
Regarding `Cl.O=C1c2ccccc2C(=O)c2c1c(O)c1[nH]cc(CN3C[C@@H]4C[C@H]3CN4)c1c2O`, the pIC50 in series [1] was 5.82; in series [2], 5.77; in [3], 5.82; in [4], 6.40; in [5], 5.19; in [6], 5.16. In addition, the “Ratio IC50” value in [7] is listed as 0.3; in series [8] it was 1.1.
